Bioassay records: PubChem, Broad Institute
rRNA inh HTS: selective bacterial rRNA inhibition in E. coli. E. coli WT GFP vs humanized-ribosome RFP mutants, fluorescence, 24 h; stronger effect = lower value; DMSO median 0, no signal -100. GFP signal change (wild-type ribosome), % (test concentration not listed). hit rate 1.6% among 350,000. AID 720706;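 active means significant combined selectivity score with lowered wild-type GFP, culture density cut under 30%, mutant RFP and density less affected; inactive means any of these conditions unmet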
E-selectin induc: induces E-selectin expression in human endothelial cells; P16581; HUVEC E-selectin immunofluorescence imaging; normalized: neutral wells 0, TNF-alpha wells 100; activation, % at 7.58 µM; hit rate 0.37% among 260,000;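 active means mean E-selectin-positive cell signal at least 10% of the positive control, reached in at least 60% of replicates, without over 20% cell loss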
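System: HUVEC / Compound: single concentration / Signal: immunofluorescence imaging / Read-out: percent E-selectin-positive cells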
MLL AF4-AF9 inh: blocks AF4 peptide binding to human AF9 | inhibition, % at 10 µM | AlphaScreen, biotin-AF4 peptide binding to FLAG-AF9 | AID 651704 | hit rate 0.47% among 350,000;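 active means every replicate reaching a set inhibition limit, whatever the replicate mean, cut at about 25% in these data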
ERAP1 inh: blocks human ERAP1 aminopeptidase activity; Q9NZ08; recombinant ERAP1, Leu-AMC fluorescence, 60 min; inhibition, % at 10.7 µM; hit rate 0.15% among 340,000;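 active means mean replicate inhibition of at least 30%, or all replicates individually reaching that 30% level; inactive means mean below 30% and not every replicate reaching it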
Target sequence (Q9NZ08 whole entry, looked up): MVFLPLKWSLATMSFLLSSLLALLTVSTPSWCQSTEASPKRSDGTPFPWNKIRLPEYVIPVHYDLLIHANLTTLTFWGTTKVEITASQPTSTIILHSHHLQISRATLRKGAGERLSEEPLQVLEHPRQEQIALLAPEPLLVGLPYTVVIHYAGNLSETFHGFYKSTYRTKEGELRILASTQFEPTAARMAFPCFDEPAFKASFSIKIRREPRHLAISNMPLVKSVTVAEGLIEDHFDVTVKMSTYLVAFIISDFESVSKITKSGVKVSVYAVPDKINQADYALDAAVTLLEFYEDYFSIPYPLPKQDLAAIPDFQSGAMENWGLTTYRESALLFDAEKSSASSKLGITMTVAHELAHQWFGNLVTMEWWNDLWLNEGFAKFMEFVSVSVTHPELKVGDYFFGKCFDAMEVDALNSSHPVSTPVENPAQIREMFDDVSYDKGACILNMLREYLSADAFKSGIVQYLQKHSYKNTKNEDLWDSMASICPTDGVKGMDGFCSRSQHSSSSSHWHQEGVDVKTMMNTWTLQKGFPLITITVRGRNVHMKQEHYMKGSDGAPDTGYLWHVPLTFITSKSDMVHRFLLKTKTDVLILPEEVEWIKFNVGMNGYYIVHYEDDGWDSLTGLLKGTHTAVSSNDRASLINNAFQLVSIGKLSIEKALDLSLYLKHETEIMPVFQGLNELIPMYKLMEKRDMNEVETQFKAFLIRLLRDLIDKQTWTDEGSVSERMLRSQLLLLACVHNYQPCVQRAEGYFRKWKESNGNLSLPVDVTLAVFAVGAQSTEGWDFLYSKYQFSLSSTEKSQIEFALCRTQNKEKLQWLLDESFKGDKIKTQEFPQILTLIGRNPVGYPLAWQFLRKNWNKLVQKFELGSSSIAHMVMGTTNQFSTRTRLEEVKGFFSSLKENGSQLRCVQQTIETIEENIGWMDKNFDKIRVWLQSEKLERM
SIRT5 block: inhibitors of human sirtuin-5 desuccinylase | Q9NXA8 | Purified SirT5, succinyl-peptide AMC, trypsin-coupled fluorescence | inhibition, % at 15 µM | hit rate 1.1% among 330,000; in the data active means inhibition above about 15%
S100A4 inh HTS: S100A4-myosin IIA interaction inhibition. P26447. S100A4/TAMRA-MyoIIA peptide fluorescence polarization. inhibition, % at 10.7 µM. hit rate 0.14% among 360,000;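 active means mean inhibition of at least 70% across replicates, with every replicate also reaching that level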
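assay system = human S100A4 monomer with TAMRA-labelled myosin IIA peptide | also added = labelled myosin peptide probe, 5 nM | incubation = 5 min between mix addition and reading | control set = DMSO and TFP controls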
Each line names hits and unclear results; the compound was inactive in the other large screens; ! = not confirmed by another sample. A selection: hits, their analogues and other compounds. The true share with any hit is near 3.4%.

CC(C)(C)Nc1nc2nonc2nc1NC(C)(C)C	rRNA inh HTS -49 (no result: E-selectin induc)
COc1ccc(S(=O)(=O)N(C)C[C@H]2Oc3ccc(NC(=O)NC4CCCCC4)cc3C(=O)N([C@H](C)CO)C[C@@H]2C)cc1	SIRT5 block 20.1!
Cc1ccc(S(=O)(=O)Nc2cccc3c2O[C@H](CN(C)S(=O)(=O)c2c(C)noc2C)[C@@H](C)CN([C@H](C)CO)C3=O)cc1	none
O=S(=O)(NCc1cc(-c2ccccc2)no1)c1ccc(Cl)cc1	none (no result: rRNA inh HTS, MLL AF4-AF9 inh, ERAP1 inh, SIRT5 block, S100A4 inh HTS)
Cn1cnc(S(=O)(=O)N2[C@@H]3CNC[C@H]2C3c2ccc(/C=C/c3ccccc3)cc2)c1 (some centres undefined)	none
CCC(c1nnnn1C(C)(C)C)N1CCN(Cc2ccccc2OC)CC1 (centres undefined)	SIRT5 block 17 (no result: E-selectin induc)
COCC(=O)N(C)C[C@@H]1Oc2cc(-c3cccnc3)ccc2S(=O)(=O)N([C@@H](C)CO)C[C@@H]1C	none
O=C(c1ccccn1)N1CC2(C1)[C@@H](c1ccccc1)[C@@H](CO)N2C(=O)C1CCCC1	none
CC1(C)CCN2CCC(C)(C)c3c(O)ccc1c32	MLL AF4-AF9 inh 25.7 (no result: E-selectin induc)
C[C@H](CO)N1C[C@H](C)[C@H](CN(C)Cc2ccc(C(=O)O)cc2)Oc2ccc(NC(=O)Nc3ccc(F)cc3)cc2CC1=O	none
CN1C(=O)c2cc(NC(=O)C3CCC3)ccc2OC[C@H]2O[C@H](CC(=O)NCc3ccccc3F)CC[C@@H]21	none
CCc1ccccc1NC(=O)c1ccc(OCc2c(C)noc2C)cc1	rRNA inh HTS -20.3
CCN1[C@@H]2c3ccc(C4=CCCCC4)c(=O)n3C[C@H]1[C@H](CO)[C@H]2C(=O)N1CCOCC1	none
Cn1cc(CNCc2cn(C)nc2-c2ccc(C3CCCCC3)cc2)cn1	rRNA inh HTS -20 (no result: E-selectin induc)
COc1ccc(CNCCC(c2ccccc2)c2ccc3c(c2)OCO3)cc1 (centres undefined)	MLL AF4-AF9 inh 25 (no result: E-selectin induc)
CC(=O)N[C@H]1CC[C@@H](CC(=O)NCc2ccc(Cl)cc2)O[C@H]1CO	none
O=c1oc2c(CN3CCN(CCO)CC3)c(O)ccc2cc1-c1ccccn1	ERAP1 inh 98.5
COCC#Cc1ccc(CC[C@H]2O[C@H]3CC[C@H](CO)O[C@H]3C[C@@H]2n2cc(C(C)(C)O)nn2)cc1	none (no result: rRNA inh HTS, E-selectin induc)
COc1cc(OC)nc(Oc2ccccc2C(=O)Oc2ccccc2Cl)n1	rRNA inh HTS -23 (no result: E-selectin induc)
CC(C)NC(=O)N1[C@H](CO)[C@H](c2ccccc2)C12CN(C(=O)CN(C)C)C2	none
CCc1ccc(NS(=O)(=O)c2ccc3[nH]cc(C(=O)N(C)Cc4ccco4)c(=O)c3c2)cc1	rRNA inh HTS -25 (no result: E-selectin induc)
O=C(Nc1nccs1)c1cc2cc(Cl)ccc2oc1=O	SIRT5 block 20.6 (no result: E-selectin induc)
OC[C@H]1[C@@H](c2ccc(-c3ccc(F)cc3)cc2)[C@@H]2CN(Cc3ccncc3)CCCCN12	none
CCCCNC(=O)CCN1N=C(c2ccccc2)CCC1=O	none
O=C(/C=C1\OCc2ccccc21)OCc1ccccc1	SIRT5 block 15.1 (no result: MLL AF4-AF9 inh)
COc1ccc(NC(=O)Nc2ccc3c(c2)C(=O)N([C@@H](C)CO)C[C@H](C)[C@H](CN(C)Cc2ccccc2)OCCCC[C@@H](C)O3)cc1	none
CCCCCCCCCCCCOC(=O)C[N+](C)(C)C	none
O=C(Nc1ccccc1)c1ccc(-c2ccc([N+](=O)[O-])cc2)o1	none (no result: E-selectin induc)
CCN(c1ccccc1)S(=O)(=O)c1cccc(C(=O)NCC(c2ccc(F)cc2)N2CCOCC2)c1 (centres undefined)	rRNA inh HTS -25
C=CCn1c(COc2ccccc2)nc2ccccc21	rRNA inh HTS -27 (no result: E-selectin induc, SIRT5 block)
CNC[C@@H]1OCCCC[C@H](C)Oc2ccc(NS(C)(=O)=O)cc2C(=O)N([C@H](C)CO)C[C@@H]1C	none
Cc1noc(NS(=O)(=O)c2ccc(N/C=C\C(=O)c3cccc4ccccc34)cc2)c1C	rRNA inh HTS -21 (no result: E-selectin induc)
C[C@H](CO)N1C[C@H](C)[C@H](CN(C)C(=O)Cc2ccccc2)Oc2cc(C#CC3(O)CCCC3)ccc2S1(=O)=O	none
CCN(CC)C(=O)CSc1nc(-c2ccccc2)cc(=O)[nH]1	none (no result: rRNA inh HTS)
COc1cccc(CN(C)C(=O)C23CC4CC(CC(NC(C)=O)(C4)C2)C3)c1OC	none
COc1ccc(CN(C)C(=O)C23CC4CC(CC(Cl)(C4)C2)C3)c(OC)c1OC	rRNA inh HTS -29 (no result: E-selectin induc)
O=C(C[C@H]1C[C@H]2c3cc(NS(=O)(=O)c4ccc(F)cc4)ccc3O[C@H]2[C@H](CO)O1)NC1CCCCC1	none
Cn1ccc2c(N3CCOCC3)cc3c(c21)C1CCC3C1 (centres undefined)	MLL AF4-AF9 inh 26
C[C@@H]1CCCCO[C@@H](CN(C)Cc2ccc(C(F)(F)F)cc2)[C@H](C)CN([C@H](C)CO)C(=O)c2cc(N(C)C)ccc2O1	MLL AF4-AF9 inh 40.1
Cc1cc(F)ccc1S(=O)(=O)Nc1ncnc2sccc12	SIRT5 block 23
CC(C)NC(=O)Nc1cccc2c1O[C@@H](CN(C)Cc1ccc(Cl)c(Cl)c1)[C@H](C)CN([C@@H](C)CO)C2=O	none
CNc1ncc(C(=O)c2ccc(-c3ccccc3)cc2)s1	none
O=C(NCc1ccco1)C1CCN(C(=O)c2cc3sccc3n2Cc2ccc(F)cc2)CC1	rRNA inh HTS -29 (no result: E-selectin induc)
C[C@H](CO)N1C[C@H](C)[C@@H](CN(C)C(=O)Nc2ccc(F)cc2)Oc2c(NC(=O)C3CCOCC3)cccc2C1=O	none
Nc1ccc(C(=O)Nc2ccc3nc(-c4ccncc4)[nH]c3c2)cc1	rRNA inh HTS -33.0 (no result: E-selectin induc)
C(#Cc1ccccc1)C[N+]1(CC#Cc2ccccc2)CCCC1	rRNA inh HTS -44.5
CC1CC1C(=O)OCC(=O)Nc1ccc(N=Nc2ccccc2)cc1 (centres undefined)	rRNA inh HTS -18.4
CCOC(=O)C1CCN(Cc2cc(C(C)(C)C)c(O)c(C(C)(C)C)c2)CC1	none
Cc1ccc(NS(=O)(=O)c2ccc3c(c2)NC(=O)CCS3)cc1C	rRNA inh HTS -25.8 (no result: E-selectin induc)
Cc1cc2cc(CNC(=O)Nc3cccc(Cl)c3)ccc2n1C	E-selectin induc 33, S100A4 inh HTS 78 (no result: SIRT5 block)
COCc1cn(CC[C@H]2CC[C@H](NC(=O)c3ccc(F)cc3)[C@H](CO)O2)nn1	none
CCN(c1ccccc1)S(=O)(=O)c1ccc(Cl)c(NC(=O)CN2C(=O)NC3(CCCC3)C2=O)c1	SIRT5 block 16 (no result: ERAP1 inh)
COc1ccc(S(=O)(=O)N(C)[C@H]2C[C@H]3c4cc(-c5ccccc5)ccc4CCN3C(=O)[C@H]2[C@H](C)O)cc1	none (no result: ERAP1 inh)
Cc1ccc(S(=O)(=O)N(CC(=O)N2CCCC2)C2CCCCC2)cc1	none (no result: E-selectin induc)
COc1ccc2c3c([nH]c2c1)[C@@H](CO)N(C(=O)NC(C)C)CC31CCN(C(=O)NC2CCCC2)CC1	none (no result: MLL AF4-AF9 inh, ERAP1 inh, SIRT5 block, S100A4 inh HTS)
O=C(O)C1CSC(c2ccco2)N1 (centres undefined)	SIRT5 block 15.9
COc1ccc(CC(=O)Nc2nnc(C(C)C)s2)cc1	none
COc1ccc(NC(=O)Nc2ccc3c(c2)C(=O)N([C@@H](C)CO)C[C@@H](C)[C@@H](CN(C)S(=O)(=O)c2ccc(F)cc2)O3)cc1	E-selectin induc 37.4 (no result: MLL AF4-AF9 inh, ERAP1 inh, SIRT5 block, S100A4 inh HTS)
C/C=C/c1ccc([C@@H]2[C@H](CO)N(C(=O)CN(C)C)C23CN(C(=O)C2CCC2)C3)cc1	none
O=C(CC1CC1)N1CC(=O)N2[C@H](C1)[C@H](c1ccc(/C=C/c3ccccc3)cc1)[C@@H]2CO	none
